In publication PMC2753677 (Biochemistry, 2009):
Entries after “also recorded” stand apart in the source; their conditions may differ.

Key:
[1] = tested on: RANTES-induced migration of mouse CD4+ T cells; test: Boyden chamber chemotaxis assay, RANTES-induced; type: cell-based; conditions: 1 ng/ml mouse RANTES, activated mouse CD4+ T cells (data not shown)
CypA [2] = molecular target: T1, CypA (Homo sapiens, UniProt P62937); test: isothermal titration calorimetry; type: binding
[3] = tested on: CypB-induced chemotaxis of mouse CD4+ T cells; test: Boyden chamber chemotaxis assay, CypB-induced; type: cell-based; conditions: 2 μM compound, 200 ng/ml CypB, activated mouse CD4+ T cells, 50 min
Outline: (§1)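 Mouse spleen cells (3×10^6/well) stimulated overnight with ConA 10 μg/ml in Click's medium + 5% FCS, 37°C, 5% CO2; CD4+ T cells isolated by MACS negative depletion. 104 cells placed in upper wells of 48-well Boyden chamber (5-μm polycarbonate membrane). Lower wells: RPMI-1640 + 1% BSA with recombinant human CypA or recombinant CypB. Test compound added to top and bottom wells. 50 min, 37°C. Membrane Wright-Giemsa stained; chemotactic index = migrated cells/mean medium-alone.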

Par14 = Par14 (Homo sapiens, UniProt Q9Y237); test: PPIase inhibition, Par14; type: biochemical
Par14, sequence (Q9Y237 whole entry): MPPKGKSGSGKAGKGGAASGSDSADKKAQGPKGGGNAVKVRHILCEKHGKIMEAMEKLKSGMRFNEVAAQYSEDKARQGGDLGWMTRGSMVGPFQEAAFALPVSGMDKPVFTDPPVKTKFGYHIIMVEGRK

[4] = ITC control titration of CsA with compound 1; type: binding; conditions: syringe 1, cell CsA; n.s. = no signal of heat formation
[5] = tested on: CypA-induced chemotaxis of mouse CD4+ T cells; test: Boyden chamber chemotaxis assay, CypA-induced; type: cell-based; conditions: 2 μM compound, 100 ng/ml CypA, activated mouse CD4+ T cells, 50 min
Outline: as §1

Human CypB = Human CypB (Homo sapiens, UniProt P23284); test: protease-free PPIase assay, CypB; type: biochemical; conditions: up to a concentration of 30 μM
Human CypB, sequence (P23284 34-216): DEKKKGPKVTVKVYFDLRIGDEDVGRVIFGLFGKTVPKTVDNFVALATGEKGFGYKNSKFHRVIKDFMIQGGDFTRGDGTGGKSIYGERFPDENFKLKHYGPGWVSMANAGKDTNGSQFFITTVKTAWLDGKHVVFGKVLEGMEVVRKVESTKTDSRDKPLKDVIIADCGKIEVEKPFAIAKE

mouse (His)6-CypC = mouse (His)6-CypC (Mus musculus, UniProt P30412); test: protease-free PPIase assay, CypC; type: biochemical
mouse (His)6-CypC, sequence (P30412 whole entry): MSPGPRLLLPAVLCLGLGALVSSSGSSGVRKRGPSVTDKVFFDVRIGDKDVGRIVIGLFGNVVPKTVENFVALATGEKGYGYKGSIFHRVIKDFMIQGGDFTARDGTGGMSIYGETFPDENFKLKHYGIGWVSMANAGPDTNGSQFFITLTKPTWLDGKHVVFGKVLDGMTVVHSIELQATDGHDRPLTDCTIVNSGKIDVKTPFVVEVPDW

FKBP12 = FKBP12 (Homo sapiens, UniProt P62942); test: PPIase inhibition, FKBP12; type: biochemical
FKBP12, sequence (P62942 whole entry, species assumed): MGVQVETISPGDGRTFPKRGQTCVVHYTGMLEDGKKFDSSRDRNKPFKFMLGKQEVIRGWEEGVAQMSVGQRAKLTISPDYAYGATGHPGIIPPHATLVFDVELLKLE

CypA [6] = molecular target: T1, CypA; test: protease-free PPIase assay, CypA; type: biochemical; conditions: 35 mM HEPES pH 7.8, 283 K, Suc-Ala-Ala-Pro-Phe-pNA 60 μM

T1 sequence (P62937 whole entry): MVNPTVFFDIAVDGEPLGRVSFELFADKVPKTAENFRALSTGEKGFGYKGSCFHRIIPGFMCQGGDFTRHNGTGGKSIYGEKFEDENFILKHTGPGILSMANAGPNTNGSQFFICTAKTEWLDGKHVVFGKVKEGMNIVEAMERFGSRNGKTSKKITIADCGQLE

Ki (CypA [6])	Compound	effect on RANTES-induced cell migration [1]	association constant KA (CypA [2]; competition ITC approach, calculated by eq. 2, 293 K)	binding enthalpy ΔH (CypA [2]; competition ITC approach, calculated by eq. 3, 293 K)	Kd (CypA [2]; read-out: dissociation constant KD, ITC probe of CsA/compound 1 competition)	effect on CypB-induced chemotaxis [3]	influence on Par14 (Par14)	KA [4]	inhibition of CypA-induced chemotaxis [5]	response of PPIase activity of CypB (Human CypB)	Ki (mouse (His)6-CypC; CypC, 35 mM HEPES pH 7.8, 283 K, Suc-Ala-Ala-Pro-Phe-pNA 60 μM)	response of PPIase activity of CypC (mouse (His)6-CypC; up to a concentration of 30 μM)	Ki (FKBP12)
	O=C(c1cc(-c2cc(F)cc([N+](=O)[O-])c2O)cc([N+](=O)[O-])c1O)C1CCc2ccccc21 (stereo not shown) [Compound 1]	not impacted	44000 M⁻¹	-2.8 kcal/mol	22.6 µM	barely impacted; also recorded: not influenced	does not influence	n.s.	almost completely; also recorded: specifically inhibited	did not respond	> 100 µM	did not respond	38 ± 8 µM
0.0024 ± 0.0003 µM	[O-(CF-NH(CH2)2NHC(O)CH2-)D-Ser]^8CsA												
